2 compounds from ChEMBL document CHEMBL1821556, “Structure-activity relationships of antitubercular nitroimidazoles. 3. Exploration of the linker and lipophilic tail of ((s)-2-nitro-6,7-dihydro-5H-imidazo[2,1-b][1,3]oxazin-6-yl)-(4-trifluoromethoxybenzyl)amine (6-amino PA-824)” (J Med Chem, 2011) can be followed below.

Each structure is given as a SMILES string. In brackets after ≈: the same amount, converted by molar mass.

A short description of data set [1]: Solubility of the compound. The data set is classed as physicochemical. The method in brief: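 Solubility was measured in buffer at pH 6.8 and reported in μg/mL.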
For data set [2], the system named is Liver. As to the kind of experiment: Half life in mouse liver microsome at 5 mg/kg, iv after 24 hrs by LC/MS/MS analysis. The following applies: microsomes. The data set is classed as ADME. A general note: Liver microsomes are a subcellular fraction often used to study metabolism.
The test system of data set [3] is Mycobacterium tuberculosis. Description: Bactericidal activity against Mycobacterium tuberculosis assessed as minimum concentration required for anaerobicidal activity. The data set is classed as functional. A digest of the protocol: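 Minimum anaerobicidal concentration (μM) against non-replicating Mtb. Run multiple times in two independent laboratories, with discrepant results repeated until concordant. Values are averages of multiple measurements ± SD.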

Data set [4] has as its system Mycobacterium tuberculosis. As to the kind of experiment: Antitubercular activity against Mycobacterium tuberculosis. The data set is classed as functional. The method in brief:
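Whole-cell assay against replicating Mtb, scored as MIC99 in μM. Run multiple times in two independent laboratories, with discrepant results repeated until concordant. Values are averages of multiple measurements ± SD.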

Data set [5] is described as follows: Elimination half life in mouse at 5 mg/kg, iv by LC/MS/MS analysis. Details: dose 5 mg/kg, route intravenous. The data set is classed as ADME, organism-based. The settings on record: in vivo, read-out: beta t1/2 (converted). The method in brief:
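Single intravenous dose of 5mg/kg, using the supernatant of a centrifuged formulation. Blood was sampled at time points from 1min to 24h after dosing. Plasma was extracted and analysed by LC/MS/MS. Pharmacokinetic parameters, including elimination half-life, came from non-compartmental analysis.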

Data set [6] concerns Liver. As to the kind of experiment: Intrinsic clearance in mouse liver microsome at 5 mg/kg, iv after 24 hrs by LC/MS/MS analysis. The data set is classed as ADME. The settings on record: microsomes.

Turning to `CCC(=O)N(Cc1ccc(OC(F)(F)F)cc1)[C@@H]1COc2nc([N+](=O)[O-])cn2C1`, the solubility entry in data set [1] is reported as “Insoluble”.

On to `O=[N+]([O-])c1cn2c(n1)OC[C@@H](NCc1ccc(OC(F)(F)F)c(O)c1)C2`, for which the t1/2 with Liver [2] was 22.4 min. In addition, the Activity in data set [3] was 7.5 µM. Further, the MIC99 (commonly an inhibitory concentration at the 99% level, which refers to growth in some studies and to a panel of isolates in others) in data set [4] amounted to 0.16 µM (≈ 0.0599 µg/mL). The half-life in data set [5] was 24 min. In the data set with Liver [6], this compound displayed a CL of 61.9 µL/min/mg.
